As a reminder, the IC50 is the point on the concentration scale where inhibition reaches its midpoint. Read a high IC50 as a need for much substance.

Data on 2 compounds can be found in ChEMBL document CHEMBL4052613, “Structure-activity relationship studies of 1,7-diheteroarylhepta-1,4,6-trien-3-ones with two different terminal rings in prostate epithelial cell models” (Eur J Med Chem, 2017).

One assay deals with PWR-1E. In words: Antiproliferative activity against human PWR-1E cells after 3 days by WST-1 assay. The format is cell-based. As to conditions: 72 h. The method, boiled down: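 PWR-1E non-neoplastic prostate epithelial cells grown in keratinocyte serum-free medium with bovine pituitary extract and recombinant human EGF. WST-1 proliferation read-out after 3 days of exposure.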
(In general: Formazan colour is commonly taken as a measure of viable cells.)

Assay [1] deals with PC-3. In words: Induction of apoptosis in human PC3 cells assessed as viable cells at 30 uM after 16 hrs by F2N12S orange and SYTOX green double staining based flow cytometry (reference value: 95%). The format is functional. As to conditions: PC-3, 16 h, read-out: Activity. In general terms: In flow cytometry, cells or beads pass a laser one at a time.
For assay [2], the system named is PC-3. In words: Induction of apoptosis in human PC3 cells assessed as viable cells at 5 uM after 16 hrs by F2N12S orange and SYTOX green double staining based flow cytometry (reference value: 95%). As to conditions: PC-3, 16 h, read-out: Activity. The format is functional.
Assay [3] concerns PC-3. In words: Induction of apoptosis in human PC3 cells assessed as necrotic cells at 20 uM after 16 hrs by F2N12S orange and SYTOX green double staining based flow cytometry (reference value: 2 to 3%). The format is functional.
Assay [4] has as its system PC-3. In words: Induction of apoptosis in human PC3 cells assessed as viable cells at 10 uM after 16 hrs by F2N12S orange and SYTOX green double staining based flow cytometry (reference value: 95%). The class given is functional. As to conditions: PC-3, 16 h, read-out: Activity.
Assay [5] concerns PC-3. In words: Induction of apoptosis in human PC3 cells assessed as necrotic cells at 40 uM after 16 hrs by F2N12S orange and SYTOX green double staining based flow cytometry (reference value: 2 to 3%). The format is functional.
The subject of assay [6] is PC-3. In words: Induction of apoptosis in human PC3 cells assessed as apoptotic cells at 30 uM after 16 hrs by F2N12S orange and SYTOX green double staining based flow cytometry (reference value: 2 to 3%). The class given is functional.
For assay [7], the system named is PC-3. In words: Induction of apoptosis in human PC3 cells assessed as viable cells at 40 uM after 16 hrs by F2N12S orange and SYTOX green double staining based flow cytometry (reference value: 95%). The format is functional. As to conditions: PC-3, 16 h, read-out: Activity.
Assay [8] relates to PC-3. In words: Induction of apoptosis in human PC3 cells assessed as necrotic cells at 10 uM after 16 hrs by F2N12S orange and SYTOX green double staining based flow cytometry (reference value: 2 to 3%). The format is functional.
Assay [9] has as its system PC-3. In words: Induction of apoptosis in human PC3 cells assessed as apoptotic cells at 5 uM after 16 hrs by F2N12S orange and SYTOX green double staining based flow cytometry (reference value: 2 to 3%). The format is functional.
Assay [10] concerns PC-3. In words: Induction of apoptosis in human PC3 cells assessed as apoptotic cells at 40 uM after 16 hrs by F2N12S orange and SYTOX green double staining based flow cytometry (reference value: 2 to 3%). The class given is functional.
Assay [11] deals with PC-3. In words: Induction of apoptosis in human PC3 cells assessed as necrotic cells at 5 uM after 16 hrs by F2N12S orange and SYTOX green double staining based flow cytometry (reference value: 2 to 3%). The format is functional.
For assay [12], the system named is PC-3. In words: Induction of apoptosis in human PC3 cells assessed as necrotic cells at 30 uM after 16 hrs by F2N12S orange and SYTOX green double staining based flow cytometry (reference value: 2 to 3%). The format is functional.
Assay [13] deals with PC-3. In words: Induction of apoptosis in human PC3 cells assessed as viable cells at 20 uM after 16 hrs by F2N12S orange and SYTOX green double staining based flow cytometry (reference value: 95%). The class given is functional. As to conditions: PC-3, 16 h, read-out: Activity.
Assay [14] relates to PC-3. In words: Induction of apoptosis in human PC3 cells assessed as apoptotic cells at 20 uM after 16 hrs by F2N12S orange and SYTOX green double staining based flow cytometry (reference value: 2 to 3%). The class given is functional.
Assay [15] has as its system PC-3. In words: Induction of apoptosis in human PC3 cells assessed as apoptotic cells at 10 uM after 16 hrs by F2N12S orange and SYTOX green double staining based flow cytometry (reference value: 2 to 3%). The class given is functional.

Take `COc1cc(/C=C/C(=O)CC(=O)/C=C/c2ccc(O)c(OC)c2)ccc1O` [CURCUMIN]: the half-maximal inhibitory concentration (IC50) with PWR-1E turned out to be 8.14 µM.
For the compound `CN[C@@H]1C[C@H]2O[C@@](C)([C@@H]1OC)n1c3ccccc3c3c4c(c5c6ccccc6n2c5c31)C(=O)NC4` [STAUROSPORINE], in the assay on PC-3 [1], the viability at 30 µM came out at 46%. For the same compound, in the assay with PC-3 [2], the viability at 5 µM turned out to be 87%. Also, the Activity with PC-3 [3] is 8%; with PC-3 [5], 9%; in the assay on PC-3 [6], 47%; in the assay with PC-3 [8], 6%; with PC-3 [9] it was 9%; with PC-3 [10], 60%. Moreover, the Activity in the assay with PC-3 [11] is on record as 4%; in the assay on PC-3 [12], 8%; in the assay on PC-3 [14], 24%; with PC-3 [15], 10%. Also, the viability at 10 µM in the assay with PC-3 [4] amounted to 84%. For the same compound, the viability at 40 µM in the assay with PC-3 [7] was 31%. In the assay with PC-3 [13], the viability at 20 µM was found to be 68%.
